Laboratory results published in ChEMBL document CHEMBL1759852, “A comparative study of proapoptotic potential of cyano analogues of boswellic acid and 11-keto-boswellic acid” (Eur J Med Chem, 2011).
pIC50: −log10 of the molar value.

Test system: HeLa
Experiment: Cytotoxicity against human HeLa cells after 48 hrs by MTT assay
Format: functional, cell-based
Conditions: not given
In short: (§1)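 HL-60 (2 × 10^4/200 μl) or HeLa (1 × 10^4/200 μl) in RPMI-1640/MEM, 10% FCS, 37 °C, 5% CO2; treated 0.1–50 μM for 48 h, DMSO vehicle <0.2%. MTT added final 3 h; formazan dissolved in DMSO, OD 570 nm (reference 620 nm). IC50 as 50% viability versus untreated control; three experiments, CV <10%.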

**Q.** How did the pIC50 turn out when C[C@H]1[C@H](C)CC[C@]2(C)CC[C@]3(C)C(=CC[C@@H]4[C@@]5(C)CC(C(N)=O)[C@H](O)[C@](C)(C(=O)O)[C@@H]5CC[C@]43C)[C@H]12 (stereo partly specified) was run?
**A.** The pIC50 was less than 4.30.

**Q.** C[C@H]1[C@H](C)CC[C@]2(C)CC[C@]3(C)C(=CC[C@@H]4[C@@]5(C)CC[C@@H](O)[C@](C)(C(=O)O)[C@@H]5CC[C@]43C)[C@H]12 [BOSWELLIC ACID] was tested. Which pIC50 did it give?
**A.** Its pIC50 is 4.46.

**Q.** How did the pIC50 turn out when CCCCOC(=O)[C@@]1(C)[C@H](O)CC[C@@]2(C)[C@H]1CC[C@]1(C)[C@@H]2CC=C2[C@@H]3[C@@H](C)[C@H](C)CC[C@]3(C)CC[C@]21C was run?
**A.** Its pIC50 is less than 4.30.

**Q.** With CCCCOC(=O)[C@]1(C)[C@@H]2CC[C@]3(C)[C@H](CC=C4[C@@H]5[C@@H](C)[C@H](C)CC[C@]5(C)CC[C@]43C)[C@@]2(C)CC[C@H]1OC(C)=O as the compound, how does the pIC50 read?
**A.** The pIC50 was less than 4.30.

**Q.** How did the pIC50 turn out when C[C@H]1[C@H](C)CC[C@]2(C)CC[C@]3(C)C(=CC(=O)[C@@H]4[C@@]5(C)CC(C(N)=O)[C@H](O)[C@](C)(C(=O)O)[C@@H]5CC[C@]43C)[C@H]12 (stereo partly specified) was run?
**A.** The pIC50 was less than 4.30.

**Q.** How did the pIC50 turn out when C[C@H]1[C@H](C)CC[C@]2(C)CC[C@]3(C)C(=CC(=O)[C@@H]4[C@@]5(C)CC(C(N)=O)[C@H](O)[C@](C)(N=C=O)[C@@H]5CC[C@]43C)[C@H]12 (stereo partly specified) was run?
**A.** The pIC50 was 4.35.

**Q.** How did the pIC50 turn out when CCCCOC(=O)[C@@]1(C)C(=O)C(C#N)C[C@]2(C)[C@H]3C(=O)C=C4[C@@H]5[C@@H](C)[C@H](C)CC[C@]5(C)CC[C@@]4(C)[C@]3(C)CC[C@@H]12 (stereo partly specified) was run?
**A.** Its pIC50 is 4.77.

**Q.** How did the pIC50 turn out when CCCCOC(=O)[C@@]1(C)[C@H](O)CC[C@@]2(C)[C@H]1CC[C@]1(C)[C@@H]2C(=O)C=C2[C@@H]3[C@@H](C)[C@H](C)CC[C@]3(C)CC[C@]21C was run?
**A.** Its pIC50 is 4.30.

**Q.** With CC(=O)O[C@@H]1CC[C@@]2(C)[C@@H](CC[C@]3(C)[C@@H]2CC=C2[C@@H]4[C@@H](C)[C@H](C)CC[C@]4(C)CC[C@]23C)[C@@]1(C)C(=O)O as the compound, how does the pIC50 read?
**A.** The pIC50 was 4.66.

**Q.** CC(=O)O[C@@H]1CC[C@@]2(C)[C@@H](CC[C@]3(C)[C@@H]2C(=O)C=C2[C@@H]4[C@@H](C)[C@H](C)CC[C@]4(C)CC[C@]23C)[C@@]1(C)C(=O)O [AKBA] was tested. Which pIC50 did it give?
**A.** The pIC50 was 4.51.

**Q.** With CCCCOC(=O)[C@@]1(C)c2oncc2C[C@@]2(C)[C@H]1CC[C@]1(C)[C@@H]2CC=C2[C@@H]3[C@@H](C)[C@H](C)CC[C@]3(C)CC[C@]21C as the compound, how does the pIC50 read?
**A.** The pIC50 was 4.30.

**Q.** With C[C@H]1[C@H](C)CC[C@]2(C)CC[C@]3(C)C(=CC[C@@H]4[C@@]5(C)CC(C(N)=O)[C@H](O)[C@](C)(N=C=O)[C@@H]5CC[C@]43C)[C@H]12 (stereo partly specified) as the compound, how does the pIC50 read?
**A.** The pIC50 was less than 4.30.

**Q.** How did the pIC50 turn out when CCCCOC(=O)[C@@]1(C)c2oncc2C[C@@]2(C)[C@H]1CC[C@]1(C)[C@@H]2C(=O)C=C2[C@@H]3[C@@H](C)[C@H](C)CC[C@]3(C)CC[C@]21C was run?
**A.** The pIC50 was less than 4.30.

Test system: HL-60
Experiment: Cytotoxicity against human HL60 cells after 48 hrs by MTT assay
Format: functional, cell-based
Conditions: HL-60, 48 h
In short: as §1

**Q.** With C[C@H]1[C@H](C)CC[C@]2(C)CC[C@]3(C)C(=CC[C@@H]4[C@@]5(C)CC(C(N)=O)[C@H](O)[C@](C)(C(=O)O)[C@@H]5CC[C@]43C)[C@H]12 (stereo partly specified) as the compound, how does the pIC50 read?
**A.** Its pIC50 is less than 4.30.

**Q.** C[C@H]1[C@H](C)CC[C@]2(C)CC[C@]3(C)C(=CC[C@@H]4[C@@]5(C)CC[C@@H](O)[C@](C)(C(=O)O)[C@@H]5CC[C@]43C)[C@H]12 [BOSWELLIC ACID] was tested. Which pIC50 did it give?
**A.** The pIC50 was 4.62.

**Q.** How did the pIC50 turn out when CCCCOC(=O)[C@@]1(C)[C@H](O)CC[C@@]2(C)[C@H]1CC[C@]1(C)[C@@H]2CC=C2[C@@H]3[C@@H](C)[C@H](C)CC[C@]3(C)CC[C@]21C was run?
**A.** Its pIC50 is less than 4.30.

**Q.** How did the pIC50 turn out when CCCCOC(=O)[C@]1(C)[C@@H]2CC[C@]3(C)[C@H](CC=C4[C@@H]5[C@@H](C)[C@H](C)CC[C@]5(C)CC[C@]43C)[C@@]2(C)CC[C@H]1OC(C)=O was run?
**A.** Its pIC50 is 4.55.

**Q.** C[C@H]1[C@H](C)CC[C@]2(C)CC[C@]3(C)C(=CC(=O)[C@@H]4[C@@]5(C)CC(C(N)=O)[C@H](O)[C@](C)(C(=O)O)[C@@H]5CC[C@]43C)[C@H]12 (stereo partly specified) was tested. Which pIC50 did it give?
**A.** The pIC50 was less than 4.30.

**Q.** C[C@H]1[C@H](C)CC[C@]2(C)CC[C@]3(C)C(=CC(=O)[C@@H]4[C@@]5(C)CC(C(N)=O)[C@H](O)[C@](C)(N=C=O)[C@@H]5CC[C@]43C)[C@H]12 (stereo partly specified) was tested. Which pIC50 did it give?
**A.** Its pIC50 is 4.62.

**Q.** With CCCCOC(=O)[C@@]1(C)C(=O)C(C#N)C[C@]2(C)[C@H]3C(=O)C=C4[C@@H]5[C@@H](C)[C@H](C)CC[C@]5(C)CC[C@@]4(C)[C@]3(C)CC[C@@H]12 (stereo partly specified) as the compound, how does the pIC50 read?
**A.** Its pIC50 is 4.96.

**Q.** With CCCCOC(=O)[C@@]1(C)[C@H](O)CC[C@@]2(C)[C@H]1CC[C@]1(C)[C@@H]2C(=O)C=C2[C@@H]3[C@@H](C)[C@H](C)CC[C@]3(C)CC[C@]21C as the compound, how does the pIC50 read?
**A.** Its pIC50 is 4.47.

**Q.** CC(=O)O[C@@H]1CC[C@@]2(C)[C@@H](CC[C@]3(C)[C@@H]2CC=C2[C@@H]4[C@@H](C)[C@H](C)CC[C@]4(C)CC[C@]23C)[C@@]1(C)C(=O)O was tested. Which pIC50 did it give?
**A.** Its pIC50 is 5.00.

**Q.** How did the pIC50 turn out when CC(=O)O[C@@H]1CC[C@@]2(C)[C@@H](CC[C@]3(C)[C@@H]2C(=O)C=C2[C@@H]4[C@@H](C)[C@H](C)CC[C@]4(C)CC[C@]23C)[C@@]1(C)C(=O)O [AKBA] was run?
**A.** Its pIC50 is 4.96.

**Q.** CCCCOC(=O)[C@@]1(C)c2oncc2C[C@@]2(C)[C@H]1CC[C@]1(C)[C@@H]2CC=C2[C@@H]3[C@@H](C)[C@H](C)CC[C@]3(C)CC[C@]21C was tested. Which pIC50 did it give?
**A.** Its pIC50 is 4.30.

**Q.** How did the pIC50 turn out when C[C@H]1[C@H](C)CC[C@]2(C)CC[C@]3(C)C(=CC[C@@H]4[C@@]5(C)CC(C(N)=O)[C@H](O)[C@](C)(N=C=O)[C@@H]5CC[C@]43C)[C@H]12 (stereo partly specified) was run?
**A.** The pIC50 was less than 4.30.

**Q.** CCCCOC(=O)[C@@]1(C)c2oncc2C[C@@]2(C)[C@H]1CC[C@]1(C)[C@@H]2C(=O)C=C2[C@@H]3[C@@H](C)[C@H](C)CC[C@]3(C)CC[C@]21C was tested. Which pIC50 did it give?
**A.** Its pIC50 is 4.48.
